Experimental data from ChEMBL document CHEMBL1126975 (J Med Chem, 1993).

How the values were obtained:
[1] = target: T1, Amine oxidase [flavin-containing] B (Rattus norvegicus, UniProt P19643); assay: In vitro inhibitory activity on rat brain MAO-B.
T1 sequence (P19643 whole entry): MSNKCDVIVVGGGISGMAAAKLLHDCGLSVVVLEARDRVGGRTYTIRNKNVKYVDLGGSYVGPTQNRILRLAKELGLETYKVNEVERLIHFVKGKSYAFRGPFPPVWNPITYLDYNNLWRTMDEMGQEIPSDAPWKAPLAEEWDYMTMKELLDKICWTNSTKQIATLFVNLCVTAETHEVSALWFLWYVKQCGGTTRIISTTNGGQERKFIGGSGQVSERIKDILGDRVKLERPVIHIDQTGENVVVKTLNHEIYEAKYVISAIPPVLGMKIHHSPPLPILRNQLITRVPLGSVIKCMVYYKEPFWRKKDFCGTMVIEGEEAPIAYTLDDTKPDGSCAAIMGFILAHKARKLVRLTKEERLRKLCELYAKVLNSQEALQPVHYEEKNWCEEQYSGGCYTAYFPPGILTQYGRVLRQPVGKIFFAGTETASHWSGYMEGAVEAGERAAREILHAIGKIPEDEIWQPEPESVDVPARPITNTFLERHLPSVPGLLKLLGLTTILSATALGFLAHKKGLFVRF
Outline: (§1)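 Radiochemical assay at 37 °C, pH 7.4: MAO A with 10 μM [14C]5-HT, MAO B with 5 μM [14C]PEA. Drug preincubated 20 min with enzyme. Three experiments in duplicate.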

[2] = target: T2, Amine oxidase [flavin-containing] A (Rattus norvegicus, UniProt P21396); assay: In vitro inhibitory activity on rat brain by monoamine oxidase A (MAO-A); outline: as §1
T2 sequence (P21396 whole entry): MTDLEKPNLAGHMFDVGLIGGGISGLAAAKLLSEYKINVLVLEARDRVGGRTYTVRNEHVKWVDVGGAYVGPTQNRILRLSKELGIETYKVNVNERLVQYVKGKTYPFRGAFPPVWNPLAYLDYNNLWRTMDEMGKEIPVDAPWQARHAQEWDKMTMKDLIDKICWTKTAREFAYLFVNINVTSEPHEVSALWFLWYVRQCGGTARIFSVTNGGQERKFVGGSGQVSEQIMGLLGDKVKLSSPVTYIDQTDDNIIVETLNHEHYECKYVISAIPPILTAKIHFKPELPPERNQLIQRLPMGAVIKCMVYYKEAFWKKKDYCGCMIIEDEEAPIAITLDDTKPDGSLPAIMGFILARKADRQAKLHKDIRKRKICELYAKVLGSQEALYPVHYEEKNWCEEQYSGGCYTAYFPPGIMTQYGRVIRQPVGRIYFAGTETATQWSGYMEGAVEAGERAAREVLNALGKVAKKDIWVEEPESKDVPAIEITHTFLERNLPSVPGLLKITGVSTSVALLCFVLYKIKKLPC

[3] = target: T2, Amine oxidase [flavin-containing] A; assay: In Vitro evaluation for the inhibitory activity on rat brain by MAO-A at 100 uM; No Inhibition
Outline: (§2)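 Male Sprague-Dawley rat brain crude mitochondrial fraction, 0.195 mg protein/mL. Radiochemical assay at 37 °C, pH 7.4: MAO A with 10 μM [14C]5-HT, MAO B with 5 μM [14C]PEA. Drug preincubated 20 min with enzyme. […] Three experiments in duplicate.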

[4] = target: T1, Amine oxidase [flavin-containing] B; assay: Compound was evaluated for the time-dependence inhibition of MAO-B at 0 minute pre-incubation periods
Outline: (§3)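 Male Sprague-Dawley rat brain crude mitochondrial fraction, MAO B. Drug preincubated with enzyme at 37 °C for 0, 20, 30 or 60 min, then radiochemical assay with 5 μM [14C]PEA at pH 7.4. IC50 read graphically from 9–12 concentrations; three experiments in duplicate.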

[5] = target: T1, Amine oxidase [flavin-containing] B; assay: Compound was evaluated for the time-dependence inhibition of MAO-B at 20 minutes pre-incubation periods; outline: as §3
[6] = target: T1, Amine oxidase [flavin-containing] B; assay: Compound was evaluated for the time-dependence inhibition of MAO-B at 30 minutes pre-incubation periods; outline: as §3
[7] = target: T1, Amine oxidase [flavin-containing] B; assay: Compound was evaluated for the time-dependence inhibition of MAO-B at 60 minutes preincubation periods; outline: as §3
[8] = target: T1, Amine oxidase [flavin-containing] B; assay: Ex-Vivo Time course of evaluation for the percentage inhibition of MAO-B for 1 hr at single dose 5 mg/kg through oral gavage; type: organism-based; parameters: dose 5 mg/kg, route oral
Outline: (§4)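 Fasted male Sprague-Dawley rats (150 g) dosed orally by gavage, drug suspended in Tween 80 plus 0.5% methylcellulose; vehicle controls. The 100 mg/kg arm was dosed daily for 9 days. Four rats per time point; brains frozen and homogenized in 0.1 M phosphate pH 7.4. Assayed at 37 °C with 8 μM [14C]PEA for 1 min; toluene/ethyl acetate extraction. Percent inhibition vs control, mean ± SEM.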

[9] = target: T2, Amine oxidase [flavin-containing] A; assay: Compound was evaluated for the time-dependence inhibition of MAO-A at 60 minutes of preincubated period. values are same with or without pre-incubation
[10] = target: T1, Amine oxidase [flavin-containing] B; assay: Ex-Vivo percentage inhibition of MAO-B after 24 hr single 5 mg/kg dose by oral gavage; type: organism-based; parameters: dose 5 mg/kg, route oral
Outline: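 Ex vivo oral gavage in fasted male Sprague-Dawley rats (Tween 80 / 0.5% methylcellulose), four rats per group. Brain homogenate taken 24 h after dosing. MAO B assayed with 8 μM [14C]PEA, 1 min at 37 °C; percent inhibition vs vehicle control.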

[11] = target: T1, Amine oxidase [flavin-containing] B; assay: Ex-Vivo Time course of evaluation for the percentage inhibition of MAO-B for 0.5 hr at single dose 5 mg/kg through oral gavage; type: organism-based; parameters: dose 5 mg/kg, route oral; outline: as §4
[12] = target: T1, Amine oxidase [flavin-containing] B; assay: Ex-Vivo Time course of evaluation for the percentage inhibition of MAO-B for 4 hr at single dose 5 mg/kg through oral gavage; type: organism-based; parameters: dose 5 mg/kg, route oral; outline: as §4
[13] = Selectivity for B form was estimated by the ratio of IC50 (MAO A) at 60 min to that of (MAO B)
[14] = target: T1, Amine oxidase [flavin-containing] B; assay: Ex-Vivo Time course of evaluation for the percentage inhibition of MAO-B for 48 hr at single dose 5 mg/kg through oral gavage; type: organism-based; parameters: dose 5 mg/kg, route oral; outline: as §4
[15] = target: T1, Amine oxidase [flavin-containing] B; assay: Ex-Vivo Time course of evaluation for the percentage inhibition of MAO-B for 1 hr at single dose 5 mg/kg through oral gavage (p<0.001); type: organism-based; parameters: dose 5 mg/kg, route oral; outline: as §4
[16] = target: T1, Amine oxidase [flavin-containing] B; assay: Ex-Vivo Time course of evaluation for the percentage inhibition of MAO-B for 4 hr at single dose 5 mg/kg through oral gavage [p<0.05 (Bonferroni''s test)]; type: organism-based; parameters: dose 5 mg/kg, route oral; outline: as §4
[17] = target: T2, Amine oxidase [flavin-containing] A; assay: In Vitro evaluation for the inhibitory activity on rat brain by MAO-A at 100 uM; outline: as §2

Structure (SMILES)	IC50 [1] [nM]	IC50 [2] [nM]	inhibition at 5 mg/kg [10] [%]	inhibition at 5 mg/kg [11] [%]	other results
Cc1cccc(COc2ccc(-c3nn(CCC#N)c(=S)o3)cc2)c1	66	14000	–	–	–
COc1cccc(COc2ccc(C3=NN(CCC#N)C(=O)CO3)cc2)c1	68	32000	–	–	–
N#CCCCn1nc(-c2ccc(OCc3ccccc3)cc2)oc1=O	410	–	–	–	IC50 [3]: Not Active
COc1ccc(COc2ccc(-c3nn(CCC#N)c(=S)o3)cc2)cc1	910	4800	–	–	–
COc1ccc(COc2ccc(-c3nn(CCC#N)c(=O)o3)cc2)cc1	27	16000	–	–	–
Cc1cccc(COc2ccc(C3=NN(CCC#N)C(=O)CO3)cc2)c1	31	40000	–	–	–
Cc1ccc(COc2ccc(C3=NN(CCC#N)C(=O)CO3)cc2)cc1	320	250000	–	–	–
O=c1oc(-c2ccc(OCc3ccccc3)cc2)nn1CCO	3.7	140000	8	65	IC50 [4]: 33 nM; IC50 [5]: 4.6 nM; IC50 [6]: 4.4 nM; IC50 [7]: 4.6 nM; inhibition at 5 mg/kg [8]: 82%; IC50 [9]: 140000 nM; inhibition at 5 mg/kg [12]: 70%; Selectivity [13]: 30400
N#CCCn1nc(-c2ccc(OCc3ccc([N+](=O)[O-])cc3)cc2)oc1=S	4300	2600	–	–	–
Cc1ccc(COc2ccc(-c3nn(CCC#N)c(=S)o3)cc2)cc1	400	10000	–	–	–
N#CCn1nc(-c2ccc(OCc3ccccc3)cc2)oc1=O	60	–	–	–	IC50 [3]: Not Active
N#CCCn1nc(-c2ccc(OCc3ccccc3)cc2)sc1=O	8	45000	15	44	inhibition at 5 mg/kg [8]: 52%; inhibition at 5 mg/kg [14]: 9%; inhibition at 5 mg/kg [12]: 45%
N#CCCn1nc(-c2ccc(OCc3cccc(Cl)c3)cc2)oc1=S	160	11000	–	–	–
N#CCCn1nc(-c2ccc(OCc3ccc([N+](=O)[O-])cc3)cc2)oc1=O	5500	11000	–	–	–
N#CCCn1nc(-c2ccc(OCc3ccc(Cl)cc3)cc2)oc1=S	690	2700	–	–	–
N#CCCN1N=C(c2ccc(OCc3ccc(Cl)cc3)cc2)OCC1=O	100	3400	–	–	–
N#CCCn1nc(-c2ccc(OCc3ccccc3)cc2)sc1=S	16	160000	8	27	inhibition at 5 mg/kg [8]: 18%; inhibition at 5 mg/kg [14]: 10%; inhibition at 5 mg/kg [12]: 8%
N#CCCN1N=C(c2ccc(OCc3cccc(Cl)c3)cc2)OCC1=O	13	13000	–	–	–
Cc1ccc(COc2ccc(-c3nn(CCC#N)c(=O)o3)cc2)cc1	15	25000	-3	9	inhibition at 5 mg/kg [15]: 22%; inhibition at 5 mg/kg [16]: 14%; inhibition at 5 mg/kg [14]: 1%
N#CCCn1nc(-c2ccc(OCc3cccc(Cl)c3)cc2)oc1=O	12	7400	-7	1	inhibition at 5 mg/kg [15]: 36%; inhibition at 5 mg/kg [16]: 29%; inhibition at 5 mg/kg [14]: 4%
N#CCCCCn1nc(-c2ccc(OCc3ccccc3)cc2)oc1=O	490	–	–	–	IC50 [3]: Not Active
N#CCCN1N=C(c2ccc(OCc3ccc([N+](=O)[O-])cc3)cc2)OCC1=O	300	2000	–	–	–
CC(C#N)Cn1nc(-c2ccc(OCc3ccccc3)cc2)oc1=O (centres undefined)	2400	–	–	–	inhibition at 100 µM [17]: 13%
COc1ccc(COc2ccc(C3=NN(CCC#N)C(=O)CO3)cc2)cc1	88	45000	–	–	–
N#CCCN1N=C(c2ccc(OCc3ccccc3)cc2)OCC1=O	18	160000	23	21	inhibition at 5 mg/kg [8]: 31%; inhibition at 5 mg/kg [14]: 16%; inhibition at 5 mg/kg [12]: 22%
N#CCCN1N=C(c2ccc(OCc3ccccc3)cc2)OCC1=S	140	25000	-4	12	inhibition at 5 mg/kg [8]: 3%; inhibition at 5 mg/kg [14]: 9%; inhibition at 5 mg/kg [12]: 5%
N#CCCn1nc(-c2ccc(OCc3ccccc3)cc2)oc1=S	4.4	12000	21	68	IC50 [4]: 47 nM; IC50 [5]: 6.6 nM; IC50 [6]: 4.7 nM; IC50 [7]: 3.7 nM; inhibition at 5 mg/kg [8]: 84%; IC50 [9]: 12000 nM; inhibition at 5 mg/kg [14]: 8%; inhibition at 5 mg/kg [12]: 74%; Selectivity [13]: 3200
Cc1cccc(COc2ccc(-c3nn(CCC#N)c(=O)o3)cc2)c1	8	20000	-3	6	inhibition at 5 mg/kg [8]: 16%; inhibition at 5 mg/kg [14]: -3%; inhibition at 5 mg/kg [12]: 15%
COc1cccc(COc2ccc(-c3nn(CCC#N)c(=S)o3)cc2)c1	100	8100	–	–	–
